This is an account of results in article PMC12644240 (International Journal of Nanomedicine, 2025).

One data set deals with embryonic models. The settings on record: cited from earlier work.
Data set [1] can be described thus: Dissolution study in PBS pH 7.4 under sink conditions. Type of data set: physicochemical. The settings on record: PBS pH 7.4, 37 °C. Put shortly:
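Nanosuspension, coarse suspension or raw powder (1 mg drug each, liquid doses confirmed by HPLC) was added to 100 mL PBS pH 7.4 at 37 °C with magnetic stirring under sink conditions. Samples taken at 1–30 min and 1–8 h were replaced with fresh medium and centrifuged at 15000 rpm for 20 min. Supernatant was assayed by HPLC at 306 nm. At least triplicate, mean ± SD.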

The test system of a further data set is SALL4 and Aiolos. The settings on record: cited from earlier work.
For the next data set, the system named is human CRBN. Conditions: cited from earlier work.
The nature of another data set: Aqueous solubility study. Type of data set: physicochemical. Conditions: bidistilled water, 37 °C, 72 h stirring, n = 3. Put shortly:
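Excess drug (raw powder), coarse suspension or nanosuspension stirred in bidistilled water at 37 °C for 72 h. Samples were centrifuged twice at 15,000 rpm for 30 min, and the clear supernatant was diluted. Drug was quantified by HPLC (C18 column; water:ACN:acetic acid […]; 0.7 mL/min; 306 nm) against a linear calibration curve. n = 3, mean ± SD.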

The conditions of data set [2]: cited from earlier work; for Dissolution after one minute, coarse suspension / Dissolution after one minute, nanosuspension: 1 min; for Dissolution after one minute, nanosuspension: nanosuspension with Tween 80 as stabilizer.
For data set [3] the following is noted: cited from earlier work.

The structures appear in SMILES notation.

As usually defined, the Aqueous solubility is how much of the substance goes into solution per volume.

Take `Nc1cccc2c1C(=S)N(C1CCC(=O)NC1=O)C2=O` (stereo not shown) [MTPOM, 3-monothiopomalidomide]: the Risk of teratogenicity entry in the data set on embryonic models is reported as “significantly attenuated risk of teratogenicity”. For the same compound, the “Drug dissolved at first time point (1 minute)” value in data set [1] (1 min) is recorded as “approximately 22%”. In data set [1] (8 h), the “Drug dissolved at end of test (8 hours)” value came to 44%. Besides, the “Degradation of neosubstrates SALL4 and Aiolos” value in the data set on SALL4 and Aiolos is listed as “without triggering the subsequent degradation”. Besides, the “Binding to human CRBN” value in the data set with human CRBN is reported as “binds to human CRBN”. In “Aqueous solubility study”, this compound returned an Aqueous solubility of 4.8 ± 0.2 µg/mL.

As to `COc1ccc2c(c1)c(CC(=O)O)c(C)n2C(=O)c1ccc(Cl)cc1` [indomethacin], in data set [2], the “Dissolution after one minute, coarse suspension” value is given as “approximately 20%”; the “Dissolution after 30 minutes, coarse suspension” value is on record as 40–50%; the “Dissolution after one minute, nanosuspension” value was “almost complete dissolution”.

As to `CC[C@@H]([C@H](C)O)n1ncn(-c2ccc(N3CCN(c4ccc(OC[C@@H]5CO[C@@](Cn6cncn6)(c6ccc(F)cc6F)C5)cc4)CC3)cc2)c1=O` [posaconazole], in data set [3], the “Average diameter when nanosized via media milling” value is given as 185 nm.

Regarding `CCC(C)n1ncn(-c2ccc(N3CCN(c4ccc(OCC5COC(Cn6cncn6)(c6ccc(Cl)cc6Cl)O5)cc4)CC3)cc2)c1=O` (stereo not shown) [itraconazole], in data set [2], the “Dissolution after one minute, coarse suspension” value is recorded as “approximately 20%”; the “Dissolution after 30 minutes, coarse suspension” value is given as 40–50%; the “Dissolution after one minute, nanosuspension” value is on record as “almost complete dissolution”.
